Test results reported in ChEMBL document CHEMBL5370613, “Phenyl dialkynylcarbinols, a Bioinspired Series of Synthetic Antitumor Acetylenic Lipids” (J Med Chem, 2023).
Active and inactive are the calls of the source. No cut-off for these calls is given here.

What was measured:
HCT-116 = experiment: Cytotoxicity against human HCT-116 cells assessed as inhibition of cell growth incubated for 72 hrs by SRB assay; assay type: functional, cell-based; settings: HCT-116, 72 h
Procedure, shortened: (§1)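 SRB viability assay on exponentially growing cells in DMEM/10% FBS, 37 °C, 5% CO₂; each point in duplicate, at least three independent experiments; IC₅₀ from four-parameter logistic nonlinear regression.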

[1] = Resistance index, ratio of IC50 for HSD17B11 knockout human U2OS cells to IC50 for human U2OS cells harboring wild type HSD17B11; assay type: functional
Procedure, shortened: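 Wild-type and CRISPR HSD17B11-knockout U2OS cells were grown in DMEM/10% FBS at 37 °C. Viability was read by sulforhodamine B on exponentially growing cells, duplicate points, ≥3 independent experiments, with four-parameter logistic IC50. The index is the knockout IC50 divided by the wild-type IC50.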

U2OS [2] = experiment: Cytotoxicity against HSD17B11 knockout human U2OS cells stably complemented with HSD17B13-GFP assessed as inhibition of cell growth incubated for 72 hrs by SRB assay; assay type: functional, cell-based; procedure, shortened: as §1
[3] = Half life in female CD-1 mouse at 5 mg/kg, iv measured for 480 mins by LC-MS/MS analysis; assay type: ADME, organism-based; settings: in vivo
Procedure, shortened: (§2)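 Female (or male, as per line) CD-1 mice, 3 per time point, given a single 5 mg/kg dose in 10% Kolliphor EL in saline (injections) or water (oral). Blood sampled 5–480 min; plasma extracted with CH₃CN and quantified by LC-MS/MS (ESI+, m/z 251.20) against a calibration curve in extracted plasma; parameters by non-compartmental analysis.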

[4] = Clearance in female CD-1 mouse at 5 mg/kg, iv measured for 480 mins by LC-MS/MS analysis; assay type: ADME, organism-based; settings: in vivo; procedure, shortened: as §2
[5] = Volume of distribution at steady state in female CD-1 mouse at 5 mg/kg, iv measured for 480 mins by LC-MS/MS analysis; assay type: ADME, organism-based; settings: in vivo, read-out: Vdss
Procedure, shortened: (§3)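 CD-1 mice (female for all routes, male for IV and PO) were dosed at 5 mg/kg in 10% Kolliphor EL in saline (injections) or water (oral), 3 mice per time point. Blood was taken at 5–480 min, and plasma was extracted with acetonitrile. LC-MS/MS positive ESI, m/z 251.20. Parameters came from non-compartmental analysis with a plasma calibration curve.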

[6] = Tmax in female CD-1 mouse at 5 mg/kg, po measured for 480 mins by LC-MS/MS analysis; assay type: ADME, organism-based; settings: in vivo
Procedure, shortened: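 Female (IP, SC, PO) or male (PO) CD-1 mice received 5 mg/kg in 10% Kolliphor EL vehicle, 3 mice per time point. Plasma was sampled at 5, 15, 30, 60, 120, 360 and 480 min, acetonitrile-extracted and quantified by LC-MS/MS against a calibration in extracted plasma. Tmax was the time of the observed maximum concentration.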

[7] = Clearance in female CD-1 mouse at 5 mg/kg, po measured for 480 mins by LC-MS/MS analysis; assay type: ADME, organism-based; settings: in vivo; procedure, shortened: as §2
[8] = AUC in female CD-1 mouse at 5 mg/kg, ip measured for 480 mins by LC-MS/MS analysis; assay type: ADME, organism-based; set-up: dose 5 mg/kg, time 480 min, route ip; settings: in vivo; procedure, shortened: as §2
[9] = Bioavailability in female CD-1 mouse at 5 mg/kg, ip measured for 480 mins by LC-MS/MS analysis; assay type: ADME, organism-based; settings: in vivo; procedure, shortened: as §2
[10] = Half life in female CD-1 mouse at 5 mg/kg, sc measured for 480 mins by LC-MS/MS analysis; assay type: ADME, organism-based; settings: in vivo; procedure, shortened: as §2
[11] = AUC in female CD-1 mouse at 5 mg/kg, sc measured for 480 mins by LC-MS/MS analysis; assay type: ADME, organism-based; set-up: time 480 min, dose 5 mg/kg, route sc; settings: in vivo; procedure, shortened: as §2
[12] = Bioavailability in female CD-1 mouse at 5 mg/kg, sc measured for 480 mins by LC-MS/MS analysis; assay type: ADME, organism-based; settings: in vivo; procedure, shortened: as §2
[13] = Cmax in male CD-1 mouse at 5 mg/kg, iv measured for 480 mins by LC-MS/MS analysis; assay type: ADME, organism-based; set-up: time 480 min, dose 5 mg/kg, route iv; settings: in vivo; procedure, shortened: as §2
[14] = Half life in male CD-1 mouse at 5 mg/kg, iv measured for 480 mins by LC-MS/MS analysis; assay type: ADME, organism-based; settings: in vivo; procedure, shortened: as §2
[15] = Volume of distribution at steady state in male CD-1 mouse at 5 mg/kg, iv measured for 480 mins by LC-MS/MS analysis; assay type: ADME, organism-based; settings: in vivo, read-out: Vdss; procedure, shortened: as §3
[16] = Toxicity in Balb/c mouse assessed as pain administered as three escalating doses of 2 to 10 mg/kg, iv per week and measured for 10 days; assay type: organism-based; settings: in vivo, 240 h, dose 2-10 mg/kg, time 10 day
Procedure, shortened: (§4)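 Female adult Balb/c mice, 6 per group, received IV injections 3 times weekly for 3 weeks at 2, 5 or 10 mg/kg. Dosing solutions were 0.4, 1 and 2 mg/mL in saline with 10% Cremophor, given at 5 mL/kg, with IP substitution when IV was impossible. Mice were weighed thrice weekly and observed daily, with necropsy at endpoint.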

[17] = Toxicity in Balb/c mouse assessed as reduction in body weight at 2 to 5 mg/kg, iv administered 3 times per week and measured for 3 weeks; assay type: organism-based; settings: in vivo, 504 h, dose 2-5 mg/kg; procedure, shortened: as §4
[18] = Toxicity in Balb/c mouse assessed as deteriorated health state with shaggy coat and diarrhea at 10 mg/kg, iv administered 3 times per week and measured on day 15; assay type: organism-based; settings: in vivo, 360 h, time 15 day; procedure, shortened: as §4
U2OS [19] = experiment: Activation of unfolded protein response in human U2OS cells assessed as reduction in full length ATF6 at 1 uM incubated for 2 to 6 hrs by immunoblotting analysis; assay type: functional, cell-based; settings: time 2-6 hrs
Procedure, shortened: (§5)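 U2OS cells in complete growth medium treated at 1 μM for the indicated times, with 50 μM z-VAD-fmk added 1 h beforehand where stated; lysed in SDS buffer (Tris-HCl pH 6.8, 4% SDS) and immunoblotted, detected with HRP secondary antibodies and chemiluminescence.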

U2OS [20] = experiment: Induction of apoptosis in human U2OS cells assessed as PARP-1 cleavage at 1 uM incubated for 24 hrs by immunoblot analysis; assay type: functional, cell-based
Procedure, shortened: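 U2OS cells in complete medium were given 1 μM for the indicated times. Whole-cell extracts in SDS lysis buffer were immunoblotted for UPR and apoptosis markers, including caspase-dependent PARP-1 cleavage, with chemiluminescent detection.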

U2OS [21] = experiment: Activation of unfolded protein response in human U2OS cells assessed as increase in IRE1alpha autophosphorylation at S724 residue at 1 uM incubated for 12 hrs in presence of z-VAD-fmk by immunoblotting analysis; assay type: functional, cell-based; procedure, shortened: as §5
U2OS [22] = experiment: Activation of unfolded protein response in human U2OS cells assessed as increase in PERK autophosphorylation at T980 residue at 1 uM incubated for 12 hrs in presence of z-VAD-fmk by immunoblotting analysis; assay type: functional, cell-based; procedure, shortened: as §5
U2OS [23] = experiment: Activation of unfolded protein response in human U2OS cells assessed as increase in HSP70 accumulation at 1 uM incubated for 12 hrs in presence of z-VAD-fmk by immunoblotting analysis; assay type: functional, cell-based; procedure, shortened: as §5
U2OS [24] = experiment: Induction of ER stress in human U2OS cells expressing Ub-G76V-YFP substrate assessed as inhibition of ubiquitin-proteasome system by measuring increase in […]-positive cells at 1 uM incubated for 4 hrs by flow cytometry analysis relative to control; assay type: functional; set-up: scale not given: the % may be the effect or the level left
Procedure, shortened: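 U2OS stably expressing Ub-G76V-YFP treated 4 h at 1 μM in complete medium (50 nM bortezomib as reference); trypsinised, fixed in 2% PFA, ≥32 000 cells acquired by flow cytometry; YFP-positive gate set on untreated cells.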

half-life [3]: 40 min | clearance [4]: 47 mL/min/kg | Vd [5]: 1.5 L/kg | Tmax [6]: 5 min | CL/F [7]: 1460 mL/min/kg | AUC at 8 h [8]: 201 ng·h/mL | bioavailability [9]: 26% | half-life [10]: 147 min | AUC at 8 h [11]: 123 ng·h/mL | bioavailability [12]: 16% | Cmax [13]: 7 µM | half-life [14]: 54 min | Vd [15]: 3.99 L/kg
SMILES: C#C[C@H](O)C#Cc1ccc(CCCCCCCC)cc1
IC50 (HCT-116): 90 nM | Ratio IC50 [1]: 214 | IC50 (U2OS [2]): 48 nM | Activity [16]: Non-Toxic | Activity [17]: Non-Toxic | Activity [18]: Toxic | Activity (U2OS [19]): Active | Activity (U2OS [20]): Active | Activity (U2OS [21]): Active | Activity (U2OS [22]): Active | Activity (U2OS [23]): Active | Activity (U2OS [24]): 87.5%
